Bioassay records as filed in PubChem.
In the library only some 1% were active in any assay of this set; here they are far more common.
PvdQ acylase = P. aeruginosa PvdQ acylase inhibition | AID 488965 | 340,000 tested, 0.063% active | purified PvdQ acylase, fluorescence plate reader | inhibition, % at 10 µM; in the data active = inhibition above about 30%, passing the limit was not always enough;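 note: 0% = vehicle neutral wells and 100% = reference inhibitor wells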
IMP-1 inh-1 = inhibitors of Pseudomonas aeruginosa IMP-1 metallo-beta-lactamase. purified IMP-1, nitrocefin hydrolysis, epi-absorbance fluorescence. inhibition, % at 5.6 µM. 290,000 tested, 0.45% active;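 active = inhibition above the mean plus 3 SD of all compounds in the same screening run, cut at about 4.5% in these data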;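 note: 0% = IMP-1 with DMSO and 100% = DMSO wells lacking enzyme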
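assay system = purified recombinant IMP-1 metallo-beta-lactamase enzyme | schedule = 15 min preincubation plus 25 min reaction at 25 °C | signal = Epi-absorbance fluorescence, 480 nm excitation, 530 nm emission | read-out basis = percent inhibition from optical density relative to buffer-blank wells | controls = IMP-1 with DMSO as 0%, enzyme-free DMSO as 100%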
RAD54 inh = RAD54 (human) branch migration inhibition; Q92698; RAD54 Holliday junction branch migration, FAM/BHQ fluorescence; inhibition, % at 10.4 µM; 360,000 tested, 0.14% active;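 active = mean normalized replicate activity at least 40 and at least half of replicates scoring 40 or more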;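 note: 0% = median of neutral control wells and 100% = median of positive control wells; inhibitors cause a drop in the FAM fluorescence signal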
Target sequence (Q92698 whole entry, looked up): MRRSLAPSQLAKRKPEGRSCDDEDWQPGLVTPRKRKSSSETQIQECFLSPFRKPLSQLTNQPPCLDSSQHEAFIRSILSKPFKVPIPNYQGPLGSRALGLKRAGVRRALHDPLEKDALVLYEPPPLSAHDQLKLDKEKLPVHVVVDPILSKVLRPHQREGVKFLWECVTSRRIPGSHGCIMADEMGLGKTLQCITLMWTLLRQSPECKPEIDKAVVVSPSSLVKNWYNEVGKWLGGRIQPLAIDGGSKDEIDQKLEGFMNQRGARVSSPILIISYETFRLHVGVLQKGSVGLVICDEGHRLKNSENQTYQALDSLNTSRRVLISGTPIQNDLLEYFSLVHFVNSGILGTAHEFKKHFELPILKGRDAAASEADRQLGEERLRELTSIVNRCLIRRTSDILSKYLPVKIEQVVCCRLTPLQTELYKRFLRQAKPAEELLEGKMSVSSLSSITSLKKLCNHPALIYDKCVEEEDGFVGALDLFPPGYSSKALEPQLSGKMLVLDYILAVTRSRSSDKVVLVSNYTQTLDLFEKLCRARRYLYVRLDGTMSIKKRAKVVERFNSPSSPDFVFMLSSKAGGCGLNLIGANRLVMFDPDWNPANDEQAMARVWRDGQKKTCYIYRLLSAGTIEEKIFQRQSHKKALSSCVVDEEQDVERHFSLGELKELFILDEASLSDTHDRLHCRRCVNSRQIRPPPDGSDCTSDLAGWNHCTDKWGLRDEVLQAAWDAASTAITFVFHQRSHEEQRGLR
VIM-2 inhibitor = inhibitors of Pseudomonas aeruginosa VIM-2 metallo-beta-lactamase | purified VIM-2, nitrocefin hydrolysis, epi-absorbance fluorescence | inhibition, % at 5.6 µM | 290,000 tested, 0.89% active | AID 1527;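 active = inhibition above the mean of all tested compounds plus 3 SD, cutoff set per screening run, cut at about 7.5% in these data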;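 note: red hydrolysis product quenches plate fluorescence so inhibitors raise well fluorescence; 0% = enzyme with DMSO and 100% = DMSO without enzyme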
FID counter = displaces DNA intercalator in HCV helicase counter-screen; DNA fluorescent intercalator displacement, fluorescence; inhibition, % at 7.9 µM; 290,000 tested, 0.17% active; AID 1845; in the data active = inhibition above about 37%;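 note: 0% = vehicle and 100% = reference compound; higher means more ethidium bromide displaced from hairpin DNA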
IMP-1 inh-2 = selectivity counter-screen for VIM-2 inhibitors: IMP-1 metallo-beta-lactamase inhibitors; shares compounds with VIM-2 inhibitor; purified IMP-1, nitrocefin hydrolysis, epi-absorbance fluorescence; inhibition, % at 5.6 µM; 1,300 tested, under 10 active; call rule not given here;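 note: 0% = enzyme with vehicle and 100% = vehicle without enzyme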
VIM-2 FRET ctr = counter-screen for VIM-2 inhibitors: epi-absorbance artifacts via FRET; shares compounds with VIM-2 inhibitor; purified VIM-2, CCF2 FRET substrate hydrolysis; inhibition, % at 5.6 µM; 1,300 tested, 23% active; AID 1857;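 active = inhibition above the mean of all tested compounds plus 3 SD, cut at about 19% in these data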;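 note: 0% = VIM-2 plus DMSO and 100% = no enzyme wells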
TEM-1 inh = blocks E. coli TEM-1 beta-lactamase in VIM-2 selectivity screen; shares compounds with VIM-2 inhibitor; Purified TEM-1, nitrocefin hydrolysis, epi-absorbance fluorescence; inhibition, % at 5.6 µM; 1,300 tested, 3% active; AID 1866;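 active = inhibition above that campaign's mean inhibition plus 3 SD, cut at about 0.46% in these data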;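 note: 0% = TEM-1 with DMSO and 100% = TEM-1 with 100 µM potassium clavulanate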
VIM-2 inh conf = confirmation of P. aeruginosa VIM-2 metallo-beta-lactamase inhibitors; shares compounds with VIM-2 inhibitor; purified VIM-2, nitrocefin hydrolysis, epi-absorbance; inhibition, % at 5.6 µM; 1,300 tested, 96% active; AID 2187;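 active = inhibition of the VIM-2 beta-lactamase enzyme above about 11% from the earlier first-round screen, limit read from the data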;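 note: 0% = VIM-2 with DMSO and 100% = buffer wells without enzyme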
An asterisk follows results filed as active; / = not tested or not shown.

SMILES	PvdQ acylase	IMP-1 inh-1	RAD54 inh	VIM-2 inhibitor	FID counter	IMP-1 inh-2	VIM-2 FRET ctr	TEM-1 inh	VIM-2 inh conf
C[C@@H]1CN([C@H](C)CO)C(=O)c2cccc(NS(=O)(=O)c3cccs3)c2O[C@@H]1CN(C)C	/	/	8.5	/	/	/	/	/	/
Cc1cc(Nc2ccc(O)cc2)n2c(nc3ccccc32)c1C#N	6.7	-1.5	/	-0.2	-0.4	/	/	/	/
Clc1ccccc1-c1nn2c(-c3ccncc3)nnc2s1	-11.6	-3.0	/	22.4*	4.7	-3.8	0.3	-7.8	54.8*
O=C(COc1ccc2c3c(c(=O)oc2c1)CCC3)NCc1ccccn1	-12.5	1.4	-6.8	17.3*	-28.3	-3.3	-0.6	-6.6	23.3*
Cc1c(C)c2cc(Cl)c(OCC(=O)NCCCn3ccnc3)cc2oc1=O	-0.7	-0.8	/	27.9*	5.6	-3.5	-11.2	-2.5	37.7*
OCCN1CCN(Cc2cc(Cl)c3cccnc3c2O)CC1	-18.6	-2.5	/	-2.5	2.3	/	/	/	/
CCN1CCN(CC(=O)n2c3c(c4ccccc42)CC(C)CC3)CC1 (stereo not given)	-7.6	-0.1	-4.2	18.7*	16.4	-1.1	27.7*	-2.9	28.6*
CNC(C)C#Cc1ccc2c(=O)c3c(OC)cccc3oc2c1 (stereo not given)	/	1.4	/	13.5*	-10.1	-2.0	0.7	-5.3	30.9*
O=C(C[C@@H]1C[C@@H]2c3cc(NC(=O)CC4CC4)ccc3O[C@@H]2[C@@H](CO)O1)NCCc1ccccc1	/	/	14.4	/	/	/	/	/	/
CCCc1cc(=O)oc2cc(C)cc(OCC(=O)NCc3ccccn3)c12	-7.8	-1.3	8.7	-1.6	-31.0	/	/	/	/
C=CC[n+]1ccn(-c2nc3ccccc3nc2[N-]S(=O)(=O)c2cccs2)c1	-14.2	-4.2	/	21.9*	36.0	-2.4	8.8	-5.8	16.5*
CNC[C@H](CC1CCCCC1)NC[C@H](CO)NCC1(c2ccccc2)CC1	-9.2	-0.8	2.8	-2.1	21.0	/	/	/	/
CCC(=O)Nc1ccc2c(c1)C(=O)N(C)C[C@@H](OC)[C@H](C)CN(C(=O)CC1CC1)[C@@H](C)CO2	/	/	8.0	/	/	/	/	/	/
C[C@@H]1CCCCO[C@H](CN(C)Cc2ccc3c(c2)OCO3)[C@H](C)CN([C@H](C)CO)C(=O)c2cc(NC(=O)C3CCCCC3)ccc2O1	/	/	-7.5	/	/	/	/	/	/
Cc1cccnc1CN1CCN(C(=O)c2cc(COc3ccc4ncccc4c3)on2)CC1	-13.8	-3.1	/	47.8*	-25.1	-3.4	-20.5	-3.8	63.8*
CC(Oc1cc2oc(=O)c3c(c2cc1Cl)CCC3)C(=O)NCCCn1ccnc1 (stereo not given)	-13.2	-2.1	11.8	27.9*	1.4	0.3	1.1	2.3*	40.4*
COc1ccc(S(=O)(=O)N(C)C[C@@H]2Oc3ccc(NC(=O)Nc4ccccc4)cc3CC(=O)N([C@H](C)CO)C[C@H]2C)cc1	/	/	3.6	/	/	/	/	/	/
CC1CC(C)CN(CCCNS(=O)(=O)c2ccc3c(c2)CCN3C(=O)C2CC2)C1 (stereo not given)	-23.2	-4.0	-0.6	12.3*	13.0	-2.9	-0.9	-6.2	8.9*
CCn1c2ccc(C)cc2c2nnc(SCCN3CCCCC3)nc21	4.4	-4.1	22.6	26.4*	-5.1	-3.3	3.4	-6.8	34.8*
C[C@@H]1CN([C@@H](C)CO)C(=O)c2cc(NC(=O)Nc3cccc4ccccc34)ccc2O[C@H]1CN(C)S(=O)(=O)c1cn(C)cn1	/	/	3.8	/	/	/	/	/	/
COC(=O)c1ccsc1NC(=O)C1=COCCO1	2.5	-0.9	1.9	13.0*	-6.6	-2.4	-2.5	-5.3	12.2*
Cc1cc(C)c2c(c1)c1nnc(SCCN3CCOCC3)nc1n2C	-10.7	-3.1	10.0	23.4*	-15.7	-2.4	2.6	-4.7	30.7*
CC(C)[C@H](C)NC(=O)N(C)C[C@@H]1OCc2ccccc2-c2ccccc2C(=O)N([C@@H](C)CO)C[C@H]1C	/	/	-9.2	/	/	/	/	/	/
CCOC(=O)c1sc(NC(=O)CCN2CCN(CC)CC2)c(C(=O)OCC)c1C	-6.3	0.1	/	13.7*	23.6	-3.6	0.4	-4.6	26.6*
CCOC(CNc1ncnc2sc(-c3ccccc3)cc12)OCC	-14.8	-2.0	9.8	3.0	-26.2	/	/	/	/
